Test results as given in PubChem BioAssay.
The source made the active and inactive calls.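 How the source made its calls, unless noted: active means fluorescence slope after compound addition differing from the mean of all tested samples at 99.7% confidence, mostly higher but some lower; inactive means the rest.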

Columns and labels:
[1] = inhibitors of TNFa-induced NFkB p65 translocation, primary screen, imaging, HUVEC, MLSMR starter and 10KST1 sets (AID 438;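 active means inhibition above 20% together with a positive visual image hit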;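 further: compound added about 3h40 before a 20 min TNFalpha stimulation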;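 on inhibition: signal is the nuclear over cytoplasmic p65 intensity ratio per well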); conditions: HUVEC TNFa-induced p65 nuclear translocation; cell count: measured here: nuclei count (cytotoxicity indicator), at 2.08 µM; inhibition: at 2 µM, stronger effect = higher value, 0% TNFa-plus-vehicle, 100% no-TNFa wells
[2] = inhibitors of mutant huntingtin aggregation, primary screen, imaging, exon1htt(103Q)mCFP cells, high-content imaging (AID 483;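 active means visual image review flags a hit and inhibition of aggregation exceeds 20%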;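 further: compound exposure lasted 3 days before fixation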;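 on nuclei count: percent of the per-plate median nuclei count of sample wells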); conditions: exon1htt(103Q)mCFP cell line, aggregate imaging, at 2 µM; inhibition of aggregation: stronger effect = higher value; nuclei count: measured here: cell count, toxicity
[3] = inhibitors of E-selectin induction by TNFa, primary screen, imaging, HUVEC, immunofluorescence, MLSMR starter and 10KST1 sets (AID 487;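 active means visually confirmed hit in the image check and inhibition above 20%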;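 on inhibition: signal is fraction of cell area covered by stained E-selectin grains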;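 on nuclei count: 100% = median nuclei count of all wells on the same plate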); conditions: HUVEC TNFalpha-induced E-selectin immunofluorescence imaging, at 2 µM; inhibition: stronger effect = higher value; nuclei count: measured here: cell number, toxicity
[4] = target: Voltage-gated potassium channel subunit beta-2 (Rattus norvegicus) (UniProt P62483); test: KvBeta enzyme negative modulators, primary screen, biochemical, NADPH fluorescence (AID 622;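 active means fluorescence slope higher than the sample average by over 3 SD, cut at about -0.22 in these data, passing the limit was not always enough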;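 further: slope of raw intensity against log time taken from 70 to 1610 s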); conditions: recombinant KvBeta, 4-cyanobenzaldehyde reduction, at 10 µM, stronger effect = higher value
Sequence of Voltage-gated potassium channel subunit beta-2 (Rattus norvegicus) (P62483 whole entry, looked up): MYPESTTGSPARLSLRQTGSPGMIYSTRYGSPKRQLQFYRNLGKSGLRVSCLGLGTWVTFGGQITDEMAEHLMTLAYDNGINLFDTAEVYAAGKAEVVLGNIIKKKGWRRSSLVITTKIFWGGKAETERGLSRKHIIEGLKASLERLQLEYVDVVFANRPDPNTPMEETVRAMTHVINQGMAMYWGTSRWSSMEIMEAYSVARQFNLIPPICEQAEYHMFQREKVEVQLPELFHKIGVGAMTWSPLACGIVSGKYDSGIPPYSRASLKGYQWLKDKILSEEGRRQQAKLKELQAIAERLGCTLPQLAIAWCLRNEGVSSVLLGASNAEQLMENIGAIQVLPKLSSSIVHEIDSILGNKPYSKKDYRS

[5] = target: Voltage-gated potassium channel subunit beta-2 (Rattus norvegicus) (UniProt P62483); test: KvBeta positive modulators, primary screen, biochemical, NADPH fluorescence (AID 623;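 active means NADPH fluorescence slope more negative than the mean of all samples by about 3 SD, 99.7% confidence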;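 further: fluorescence intensity change per second fitted from 20 to 320 s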); conditions: Recombinant KvBeta, NADPH fluorescence decrease slope, 10 min; at 10 µM; stronger effect = lower value
[6] = target: Muscarinic acetylcholine receptor M4 (Homo sapiens) (UniProt P08173); test: compounds altering M4/GIRK thallium flux, either direction, primary screen, M4 allosteric agonist project, cell-based, HEK293 M4/GIRK, BTC-AM (AID 625); conditions: at 10 µM, actives lie on both sides;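 further: thallium influx through GIRK channels coupled to M4 in HEK293 cells with BTC-AM dye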
Sequence of Muscarinic acetylcholine receptor M4 (Homo sapiens) (P08173 whole entry, looked up): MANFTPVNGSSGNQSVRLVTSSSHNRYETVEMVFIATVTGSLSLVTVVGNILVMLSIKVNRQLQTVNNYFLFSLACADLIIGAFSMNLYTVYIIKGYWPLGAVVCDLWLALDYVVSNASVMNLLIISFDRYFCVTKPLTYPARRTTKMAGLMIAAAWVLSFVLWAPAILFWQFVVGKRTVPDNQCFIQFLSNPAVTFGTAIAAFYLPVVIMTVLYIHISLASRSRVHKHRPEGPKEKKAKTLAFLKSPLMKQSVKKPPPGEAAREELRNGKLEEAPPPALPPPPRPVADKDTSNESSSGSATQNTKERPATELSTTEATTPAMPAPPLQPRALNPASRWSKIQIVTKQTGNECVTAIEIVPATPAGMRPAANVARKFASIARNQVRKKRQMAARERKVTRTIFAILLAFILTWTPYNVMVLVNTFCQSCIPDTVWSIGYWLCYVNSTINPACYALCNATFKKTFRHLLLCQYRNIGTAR
Procedure, shortened: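 Material: HEK293 cells with M4 receptor and GIRK channels; Times: cells overnight at 37 °C, BTC-AM loading 1 h, reads 2 min total; Technique: kinetic BTC-AM fluorescence sampled at 1 Hz, 10 s pre-addition baseline; Read-out basis: slope over 15–24 s of trace normalized to starting intensity; Controls: carbachol positive, DMSO negative.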

[7] = inhibitors of Sendai virus-induced IRF3 signaling, primary screen, TLR/RLR signaling modifier project, cell-based, Sendai virus stimulus, luciferase, 10K MLSCN set (AID 602276;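 active means inhibition at or above 50% at 10 µM; inactive means inhibition below 50%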;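 further: firefly luciferase from ISG56 promoter only with Renilla not read in this screen; 0% = Sendai virus plus DMSO and 100% = medium plus DMSO without virus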); conditions: HEK293 RL24 IRF3 luciferase reporter, at 10 µM, stronger effect = higher value
[8] = inhibitors of poly I:C-induced TLR3 signaling, primary screen, cell-based, poly I:C stimulus, luciferase, 10K MLSCN set (AID 602277;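 active means inhibition of the reporter signal at or above 50%; inactive means inhibition below 50%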); conditions: HEK293-TLR3 RL24 IRF3 luciferase reporter, at 10 µM, stronger effect = higher value

SMILES	cell count [1]	inhibition [1]	inhibition of aggregation [2]	nuclei count [2]	inhibition [3]	nuclei count [3]	fluorescence slope [4]	NADPH fluorescence slope [5]	fluorescence slope [6]	inhibition [7]	inhibition [8]
CCc1c(C)nc(N2CCN(Cc3ccccc3)CC2)[nH]c1=O	623	-17.8% (inactive)	17.3% (inactive)	120%	-51.5% (inactive)	106%	-0.507 (inactive)	2.9e-05 (inactive)	0.00476 (inactive)	17.7% (inactive)	10.6% (inactive)
CN(c1ccccc1)C(c1ccc(F)cc1)c1nnnn1CC1CCCO1 (centres undefined)	762	-2.9% (inactive)	-1.8% (inactive)	100%	-61.8% (inactive)	132%	-0.288 (inactive)	-1.6e-05 (inactive)	0.00686 (inactive)	16% (inactive)	42.3% (inactive)
CSc1n[nH]c(NCc2ccccc2)n1	278	0.2% (inactive)	10.1% (inactive)	70.6%	-70.1% (inactive)	119%	-0.482 (inactive)	-1.9e-05 (inactive)	0.00548 (inactive)	6.09% (inactive)	-2.54% (inactive)
O=C(O)C1CC(=O)N(c2ccc(Br)cc2)C1 (centres undefined)	375	0.4% (inactive)	-10.6% (inactive)	107%	-49.6% (inactive)	117%	-0.506 (inactive)	-0.000215 (inactive)	0.00384 (inactive)	2.88% (inactive)	10% (inactive)
CCn1c(=O)cc(SCC(=O)NCC2CCCO2)c2ccccc21 (centres undefined)	404	-4.9% (inactive)	0% (inactive)	97.1%	32.5% (inactive)	103%	-0.568 (inactive)	-1.6e-05 (inactive)	0.00498 (inactive)	18.5% (inactive)	34.6% (inactive)
Cc1ccc(-c2noc(C3CCCN(C(=O)c4ccc(F)cc4F)C3)n2)cc1 (centres undefined)	753	-11.3% (inactive)	1.1% (inactive)	58.6%	-21.5% (inactive)	124%	-0.274 (inactive)	-6.5e-06 (inactive)	0.00592 (inactive)	-9.91% (inactive)	-43.3% (inactive)
CCOCCCNC(=O)C1CCN(C(=O)Nc2ccc(Cl)cc2)CC1	437	-5% (inactive)	-2.7% (inactive)	106%	-40.5% (inactive)	90.7%	-0.324 (inactive)	-6.3e-05 (inactive)	0.00707 (inactive)	10.2% (inactive)	21.5% (inactive)
C=CCOc1nc(N2CCCC2)nc(N2CCCC2)n1	579	-7.6% (inactive)	4.8% (inactive)	109%	23.8% (inactive)	84.1%	-0.551 (inactive)	-8.3e-05 (inactive)	0.00552 (inactive)	10.7% (inactive)	14.3% (inactive)
O=C(NCCN1CCN(c2ccccc2)CC1)c1ccc(NC(=O)C2CCCO2)cc1 (centres undefined)	562	-21.6% (inactive)	-9% (inactive)	99.2%	-135% (inactive)	114%	-0.468 (inactive)	5.8e-06 (inactive)	0.00539 (inactive)	3.22% (inactive)	6.35% (inactive)
CCOC(=O)c1ccccc1NC(=O)CSc1nc2c(c(=O)n(C)c(=O)n2C)n1C	718	-6.2% (inactive)	-10.4% (inactive)	107%	12.3% (inactive)	102%	-0.444 (inactive)	3e-05 (inactive)	0.00588 (inactive)	18.4% (inactive)	25% (inactive)
c1c2c(cc3sc(N4CCCCC4)nc13)OCCO2	266	-5.8% (inactive)	14.4% (inactive)	87.6%	2.1% (inactive)	88.9%	-0.54 (inactive)	-9.8e-06 (inactive)	0.00468 (inactive)	-0.203% (inactive)	-45.7% (inactive)
CCc1ccc(NS(=O)(=O)c2ccc3[nH]cc(C(=O)N4CCCCC4)c(=O)c3c2)cc1	672	13.7% (inactive)	14.2% (inactive)	86%	2.5% (inactive)	81.2%	-0.562 (inactive)	-5.7e-05 (inactive)	0.00784 (inactive)	20.2% (inactive)	24.4% (inactive)
CC(=O)N1CCc2cc(S(=O)(=O)NC(C(=O)NCc3ccccc3)C(C)C)ccc21 (centres undefined)	579	-3.8% (inactive)	23.8% (inactive)	110%	22.1% (inactive)	94.8%	-0.587 (inactive)	-1.2e-05 (inactive)	0.00584 (inactive)	10.6% (inactive)	15.4% (inactive)
CCc1ccc2oc(-c3cc(N)ccc3Cl)nc2c1	563	-33.7% (inactive)	3% (inactive)	98.1%	-53.6% (inactive)	110%	-0.298 (inactive)	8.8e-06 (inactive)	0.006 (inactive)	-31.8% (inactive)	-60.1% (inactive)
